Apaf1 inhib = inhibitors of human Apaf-1 apoptosome; O14727; reconstituted apoptosome caspase-3 activity, DEVD-Rh110 fluorescence; inhibition, % at 20 µM; hit rate 0.71% among 330,000; AID 489030; active = inhibition of at least 40% at 20 µM;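 note: plate controls were DMSO wells for no effect and DEVD-CHO caspase inhibitor wells for full effect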
Target sequence (O14727 whole entry, looked up): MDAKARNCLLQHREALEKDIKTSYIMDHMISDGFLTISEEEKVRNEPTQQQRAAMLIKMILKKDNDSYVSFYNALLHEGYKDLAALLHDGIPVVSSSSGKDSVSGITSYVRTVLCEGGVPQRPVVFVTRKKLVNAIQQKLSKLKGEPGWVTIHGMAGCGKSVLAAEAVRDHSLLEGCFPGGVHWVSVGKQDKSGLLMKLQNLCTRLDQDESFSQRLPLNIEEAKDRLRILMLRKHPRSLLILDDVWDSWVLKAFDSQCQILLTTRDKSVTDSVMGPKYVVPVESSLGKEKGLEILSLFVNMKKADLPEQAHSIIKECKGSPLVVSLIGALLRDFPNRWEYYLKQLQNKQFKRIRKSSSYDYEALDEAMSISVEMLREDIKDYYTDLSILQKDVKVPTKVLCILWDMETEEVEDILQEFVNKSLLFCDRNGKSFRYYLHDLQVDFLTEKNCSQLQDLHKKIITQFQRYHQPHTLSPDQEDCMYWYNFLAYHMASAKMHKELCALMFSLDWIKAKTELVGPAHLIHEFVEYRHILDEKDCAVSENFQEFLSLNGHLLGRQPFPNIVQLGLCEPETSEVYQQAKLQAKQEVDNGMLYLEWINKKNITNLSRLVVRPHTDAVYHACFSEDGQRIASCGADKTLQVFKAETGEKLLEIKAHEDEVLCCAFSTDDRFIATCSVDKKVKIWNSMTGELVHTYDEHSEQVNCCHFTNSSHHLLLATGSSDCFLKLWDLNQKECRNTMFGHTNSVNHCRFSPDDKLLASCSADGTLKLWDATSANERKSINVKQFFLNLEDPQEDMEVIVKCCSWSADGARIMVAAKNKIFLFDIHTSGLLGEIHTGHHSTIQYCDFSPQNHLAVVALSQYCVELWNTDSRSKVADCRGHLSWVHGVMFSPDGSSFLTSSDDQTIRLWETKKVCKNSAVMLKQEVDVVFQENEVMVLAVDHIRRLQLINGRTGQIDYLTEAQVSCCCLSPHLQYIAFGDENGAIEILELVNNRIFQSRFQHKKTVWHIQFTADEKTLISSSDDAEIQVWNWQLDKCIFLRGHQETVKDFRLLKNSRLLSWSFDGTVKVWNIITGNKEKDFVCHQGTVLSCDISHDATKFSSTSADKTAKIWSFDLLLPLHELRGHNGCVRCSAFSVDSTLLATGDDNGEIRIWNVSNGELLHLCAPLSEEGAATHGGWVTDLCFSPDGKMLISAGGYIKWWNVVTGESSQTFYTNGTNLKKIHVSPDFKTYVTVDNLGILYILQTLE
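Material: biochemical Apaf-1 apoptosome reconstitution. Medium: Hepes buffer, pH 7.5. Also added: cytochrome c activation, bis-DEVD rhodamine 110 substrate. Timing: 30 min compound preincubation, 50 min activation, room temperature. Measured by: rhodamine 110 fluorescence at Ex 480/Em 540 nm.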
TDP2 inh = TDP2 (human) inhibition, absorbance primary screen; recombinant TDP2, T5PNP hydrolysis, p-nitrophenol absorbance 415 nm; inhibition, % at 12.8 µM; hit rate 0.34% among 370,000;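 active = inhibition above the mean of all tested compounds plus 3 SD, set per campaign, cut at about 25% in these data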;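 note: 0% = DMSO with enzyme and 100% = buffer with substrate but no TDP2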
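System: recombinant human TDP2 / Amount: 120 nM TDP2 per well / Also added: 5 mM T5PNP chromogenic substrate / Doses: 12.8 µM single point, 1% DMSO / Incubation: 2 h at 37 °C / Detection: p-Nitrophenol epi absorbance / Evaluation: % inhibition relative to enzyme-containing and enzyme-free wells / Repeats: singlicate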
PAFAH2 inh = inhibitors of human PAFAH2. hit rate 0.99% among 340,000. AID 492956. recombinant PAFAH2, FP-rhodamine activity probe, fluorescence polarization. Q99487. inhibition, % at 3.39 µM;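 active = inhibition above the mean over all tested compounds plus 3 SD, cut at about 30% in these data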;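 note: inhibitors block probe labeling of enzyme so polarization drops; 0% = enzyme with DMSO and 100% = wells lacking PAFAH2 protein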
PAFAH1B3 inh = inhibitors of human PAFAH1B3; Q15102; recombinant PAFAH1B3, FP-rhodamine probe, fluorescence polarization; hit rate 0.28% among 340,000; inhibition, % at 3.39 µM;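 active = inhibition above the screen-wide average of all tested compounds plus 3 SD, cut at about 25% in these data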;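 note: 0% = enzyme with DMSO only and 100% = wells lacking PAFAH1B3 protein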
PAFAH1B2 FP inh = inhibitors of human PAFAH1B2. inhibition, % at 3.39 µM. AID 492953. recombinant PAFAH1B2, FP-rhodamine activity probe, fluorescence polarization. P68402. hit rate 1.2% among 340,000;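 active = inhibition above the mean of all tested compounds plus 3 SD, cut at about 24% in these data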;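 note: 0% = enzyme with DMSO and 100% = wells lacking PAFAH1B2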
Apaf-1 inh conf = confirmation of Apaf-1 inhibitors; shares compounds with Apaf1 inhib; reconstituted apoptosome, caspase-3 DEVD-Rh110 fluorescence; inhibition, % at 20 µM; hit rate 25% among 1,800; AID 504614;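 active = mean inhibition of at least 40% at 20 µM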;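 note: plate controls were DMSO wells for no effect and DEVD-CHO caspase inhibitor control wells for full effect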
Rh110 interf inh = interferes with Rh110 fluorescence, flagging false Apaf-1 inhibitors; 1,800 tested, under 10 active; Rh110 fluorescence interference, quenched caspase reaction; AID 504615; activation (fluorescence interference), % at 20 µM; shares compounds with Apaf1 inhib;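 active = signal rise of 40% or more at 20 µM, treated as a fluorescence artifact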
Fluor interf inh = counter-screen for Apaf-1 inhibitors: fluorescence interference, dose response; shares compounds with Apaf1 inhib; fluorescence interference counterscreen, Apaf-1 assay format; IC50, µM; 460 tested, under 10 active; AID 588538; call rule not given here
* hit, by the source's call; x = no result given. In the library only some 2.3% were active in any assay of this set; here they are far more common.

SMILES	Apaf1 inhib	TDP2 inh	PAFAH2 inh	PAFAH1B3 inh	PAFAH1B2 FP inh	Apaf-1 inh conf	Rh110 interf inh	others
OCCN1CCN(CC/C=C2/c3ccccc3Sc3ccc(Cl)cc32)CC1	43*	-3	0	-2	3	12	6
CN1CCN(c2ccc(NC(=O)c3ccc(-c4ccc(Br)cc4)o3)cc2)CC1	45*	11	2	6	3	42*	-2	Fluor interf inh=>100
Cc1cc(C(=O)OCC(=O)Nc2ccccc2C)c(C)o1	-8	2	28	0	2	x	x
Cc1cc(N)c2cc(NC(=O)/C=C/c3ccccc3Cl)ccc2n1	64*	x	-10	-3	-2	77*	-3	Fluor interf inh=>100
O=[N+]([O-])c1cccc(C=Nc2cccc3ccccc23)c1O	93*	2	7	7	7	44*	8	Fluor interf inh=>100
C/C(Cn1nnc2ccccc21)=N/OC(=O)c1c(F)cccc1F	5	-7	17	5	10	x	x
COc1ccc(OCCNc2c([N+](=O)[O-])c(=O)oc3ccccc23)cc1	73*	2	2	2	6	87*	-2	Fluor interf inh=>100
Oc1ccc(C=Nc2ccc(N3CCOCC3)cc2)c(O)c1	-2	12	14	2	9	x	x
CC1CCCC(NC(=O)COC(=O)c2sc3ccccc3c2Cl)C1C (stereo unspecified)	-1	-2	7	5	-1	x	x
COC(=O)C[C@@H]1CC[C@H]2[C@@H](COc3ccc(NS(=O)(=O)c4ccccc4F)cc3C(=O)N2C)O1	x	-3	x	x	x	x	x
CC(C)(C)N(Cc1cn(CC2CCCCC2)nn1)S(=O)(=O)c1ccccc1Br	x	-3	x	x	x	x	x
CC(C)c1ccc(S(=O)(=O)/N=C2/C=CC(=O)c3ccccc32)cc1	72*	x	x	x	x	x	x
O=[N+]([O-])c1ccc(CSc2nnc(-c3cccc(Cl)c3)n2Cc2ccco2)cc1	x	3	x	x	x	x	x
CC(=O)c1ccc(NC(=O)NC2CCCCN(Cc3cccc(Cl)c3)C2=O)cc1 (stereo unspecified)	x	-17	x	x	x	x	x
COc1ccc(/C=C2/C(=O)N(c3cccc(F)c3)N=C2C)c(OC)c1	90*	12	11	9	5	17	2
CCCCCc1ccc(OCCCC[n+]2ccccc2)c(CCCCC)c1	59*	x	-9	8	6	39	12
COc1ccc(CC(=O)N(Cc2ccccc2)c2ccccc2C(=O)Nc2cc(OC)ccc2OC)cc1	x	2	x	x	x	x	x
CN1CCN(c2ccc(S(=O)(=O)N3CCCCC3)cc2NC(=O)/C=C/c2ccc(Cl)c([N+](=O)[O-])c2)CC1	51*	6	1	3	-2	15	13
Cc1ccc(-n2nc3ccc(N)cc3n2)cc1C	80*	24	-1	22	6	29	1
CCCN1CCS(=O)(=O)N(Cc2cn(Cc3ccc(F)cc3)nn2)C(C(=O)OC)C1 (stereo unspecified)	x	-1	x	x	x	x	x
C[C@H]1CN([C@@H](C)CO)C(=O)Cc2cc(NC(=O)CCC(F)(F)F)ccc2O[C@H]1CN(C)Cc1ccc(-c2ccccc2)cc1	41*	-8	-2	4	2	23	-6
COC(=O)[C@]12C[C@H](CC(=O)N3CCC(c4ccccc4)CC3)C(=O)N(CCC3=CCCCC3)C1=C[C@H](C1CCCC1)O[C@@H]2C	x	3	x	x	x	x	x
CCN(CC)CCNC(=O)c1ccc(NC(=O)c2cn(-c3ccc(F)cc3)nc2-c2cccc(OC)c2)cc1	45*	-15	-14	-1	-3	22	7
CN(C)[C@@H]1CCN(c2cccc3c2S(=O)(=O)N(C2CC2)CCCO3)C1	x	-2	x	x	x	x	x
COc1ccc(CN2CCN(C(c3ccc(F)cc3)c3ccc(F)cc3)CC2)c(OC)c1OC	48*	0	1	15	1	7	-9
CC/C(=N/Nc1cccc(C)c1)c1cnnc(SC)n1	63*	7	4	9	-1	13	5
N=c1n(Cc2ccccc2)c2ccccc2n1CC(O)COc1ccc(Cl)cc1Cl (stereo unspecified)	52*	-5	-1	-1	-2	38	-18

Source: PubChem
